From PubChem
F508del corr – correctors of CFTR F508del function in bronchial epithelial cells; activity (quench increase), % at 7.58 µM; hit rate 0.36% among 350,000; CFBE cells, YFP halide quenching; stimulated with forskolin plus potentiator P3; % fluorescence drop versus neutral controls; AID 720511;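 active = mean added fluorescence quench of at least 8% versus neutral control, with both replicates also reaching 8%; inconclusive = only one of the mean or replicate conditions met; inactive = mean below 8% and not both replicates reaching 8%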;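 note: cells transiently co-express mutant CFTR-F508del with the halide-sensitive YFP; corrector assay measuring rescue of mutant channel to the surface after 24 h compound exposure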
FGF22 binding – shifts melting point of recombinant human FGF22; AID 651658; recombinant FGF22 thermal shift, SYPRO orange fluorescence; percent of sucrose octasulfate shift, DMSO zero; hit rate 1.5% among 340,000; Q9HCT0; activity (Tm shift, normalised), % at 9.99 µM;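 active = mean Tm shift, scaled 0 neutral to 100 positive control, at about 1.3% or above, every replicate too, limit read from the data; inconclusive = no clear call, values can overlap the other calls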
Target sequence (Q9HCT0 whole entry, looked up): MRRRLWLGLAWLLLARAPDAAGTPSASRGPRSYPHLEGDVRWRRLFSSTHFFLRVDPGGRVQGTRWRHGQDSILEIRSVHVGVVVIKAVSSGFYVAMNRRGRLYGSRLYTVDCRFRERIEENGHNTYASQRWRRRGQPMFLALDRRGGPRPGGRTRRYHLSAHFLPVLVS
ERAP1 inh – blocks human ERAP1 aminopeptidase activity; hit rate 0.15% among 340,000; Q9NZ08; recombinant ERAP1, Leu-AMC fluorescence, 60 min; inhibition, % at 10.7 µM;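 active = mean replicate inhibition of at least 30%, or all replicates individually reaching that 30% level; inactive = mean below 30% and not every replicate reaching it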;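 note: 0% = neutral control wells and 100% = L-leucinethiol positive control wells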
E-sel inducer – E-selectin induction on HUVECs. P16581. HUVEC E-selectin immunofluorescence imaging; normalized: neutral wells 0, TNF-alpha wells 100. activation, % at 7.58 µM. hit rate 0.37% among 260,000. AID 686992;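 active = mean E-selectin-positive cell signal at least 10% of the positive control, reached in at least 60% of replicates, without over 20% cell loss; inconclusive = no rule given, readout overlaps actives, possibly toxicity-flagged; inactive = the rest, including those meeting only one limit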
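Test system – human umbilical vein endothelial cells (HUVEC), E-selectin induction · Input – 3,000 HUVEC seeded per well · Buffer or medium – EGM-2, gelatin · Compound dosing – single-point compound dose · Detection – immunofluorescence imaging · Measure – percent E-selectin-positive cells · Controls – TNF-alpha high, DMSO low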
DENV2 CPE rescue – inhibitors of DENV2 cytopathic effect | DENV2-infected cells, cytopathic effect rescue, plate reader | CPE inhibition, % at 9.99 µM | hit rate 1.7% among 350,000; in the data active = CPE inhibition above about 20%, passing the limit was not always enough; inconclusive = no clear call, values can overlap the other calls; tested in BHK-21 cells;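 note: 0% = median of neutral control wells and 100% = median of positive control wells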
Starred values were filed as active, the others as inactive. A selection: hits, their analogues and other compounds. The true share with any hit is near 3.7%.

Screening C[C@H]1CN([C@@H](C)CO)C(=O)c2cccc(NC(=O)Nc3cccc4ccccc34)c2O[C@H]1CN(C)C(=O)Nc1ccc(C(F)(F)F)cc1 returned F508del corr 4, ERAP1 inh 1, E-sel inducer 0 and DENV2 CPE rescue 32*.
`CN(CC(=O)O)S(=O)(=O)c1ccc2c(c1)n(C)c(=O)c(=O)n2C` gave F508del corr -4, FGF22 binding 44*, ERAP1 inh 1, E-sel inducer 0 and DENV2 CPE rescue 6.
For C[C@@H]1CN([C@H](C)CO)C(=O)c2cccc(NS(=O)(=O)c3ccccc3)c2O[C@@H]1CN(C)C(=O)Nc1ccc(C(F)(F)F)cc1 the results were F508del corr -1, FGF22 binding 0, ERAP1 inh -2, E-sel inducer 1 and DENV2 CPE rescue -2.
COc1ccccc1C(=O)Nc1ccc(-c2nnn(CC(=O)N3CCOCC3)n2)cc1 was read as F508del corr 2, FGF22 binding 44*, ERAP1 inh -1 and DENV2 CPE rescue 0.
For CCc1c(C)nc(SCC(=O)Nc2nc(-c3ccc(OC)cc3)cs2)[nH]c1=O the results were F508del corr 0, FGF22 binding 43* and ERAP1 inh 0.
`CC(C)NC(=O)Nc1ccc2c(c1)C(=O)N([C@H](C)CO)C[C@@H](C)[C@@H](CN(C)Cc1ccc(Oc3ccccc3)cc1)O2` gave F508del corr 0, FGF22 binding 0, E-sel inducer 0 and DENV2 CPE rescue 5.
Screening NNC(=O)COc1cccc(C(F)(F)F)c1 returned F508del corr 2, FGF22 binding 0, ERAP1 inh 0 and DENV2 CPE rescue 3.
`Cc1ccc(S(=O)(=O)N(C)C[C@@H]2Oc3c(NC(=O)Nc4ccccc4)cccc3C(=O)N([C@H](C)CO)C[C@@H]2C)cc1` gave F508del corr -2, FGF22 binding 0, ERAP1 inh 5 and DENV2 CPE rescue -7.
For C[C@@H]1CN([C@@H](C)CO)S(=O)(=O)c2ccc(C#CC(C)(C)O)cc2O[C@H]1CN(C)C(=O)C1CCC1 the results were F508del corr -1, FGF22 binding 0, ERAP1 inh -2 and E-sel inducer 0.
COc1ccc(S(=O)(=O)N(C)C[C@@H]2Oc3ccc(NC(=O)Nc4c(C)noc4C)cc3C(=O)N([C@H](C)CO)C[C@H]2C)cc1 was read as F508del corr -1, FGF22 binding 0, ERAP1 inh -1, E-sel inducer 0 and DENV2 CPE rescue 6.
Screening Cc1nc(CN(C)C(=O)c2cc(COc3ccc4ncccc4c3)on2)cs1 returned F508del corr 1, FGF22 binding 43*, ERAP1 inh -2, E-sel inducer 0 and DENV2 CPE rescue -2.
C[C@@H]1CN([C@@H](C)CO)C(=O)c2cc(C#CC(C)(C)O)cnc2O[C@@H]1CN(C)Cc1cncnc1 was read as F508del corr 2, FGF22 binding 0, ERAP1 inh 11, E-sel inducer 0 and DENV2 CPE rescue 23*.
`CCOc1ccc2ncc(S(=O)(=O)c3ccc(C)cc3)c(N3CCC4(CC3)OCCO4)c2c1` gave FGF22 binding -1, ERAP1 inh -1, E-sel inducer 140* and DENV2 CPE rescue 5.
O=C(Cc1c(F)cccc1Cl)NCCN1CCOCC1 was read as F508del corr 0, FGF22 binding 43*, ERAP1 inh 2 and DENV2 CPE rescue 1.
CCC(=O)N1CCCCN2[C@H](CO)[C@@H](c3ccc(-c4ccc(F)cc4)cc3)[C@H]2C1 was read as F508del corr 1, FGF22 binding 0, ERAP1 inh 0, E-sel inducer 0 and DENV2 CPE rescue 31*.
For CC1CCCC(NC(=O)COC(=O)CCC(=O)c2cccs2)C1C (configuration not stated) the results were F508del corr -1, FGF22 binding 0, ERAP1 inh -4, E-sel inducer 0 and DENV2 CPE rescue 1.
COc1ccc(Nc2nc(NCc3ccco3)nc(N/N=C/c3ccc(O)cc3)n2)cc1 was read as F508del corr -2, FGF22 binding 1.9*, ERAP1 inh 2 and DENV2 CPE rescue -7.
`CC(=O)c1cc(C)c(OCc2cn(CC(=O)c3ccc(O)cc3)nn2)c(C)c1` gave F508del corr 0, FGF22 binding 0, ERAP1 inh 1, E-sel inducer 0 and DENV2 CPE rescue 17.
For O=C(Nc1ccc(F)cc1)C1CCCN(S(=O)(=O)c2ccc3[nH]c(=O)ccc3c2)C1 (configuration not stated) the results were F508del corr 2, FGF22 binding 0, ERAP1 inh 0 and DENV2 CPE rescue 115*.
Screening CCCNC(=O)N1[C@H](CO)[C@@H](c2ccc(-c3cccc(OC)c3)cc2)[C@@H]1C#N returned F508del corr 1, FGF22 binding 0, ERAP1 inh 0 and E-sel inducer 0.
`COc1ccc(CN(C)C[C@H]2Oc3ccc(NS(=O)(=O)c4cccs4)cc3C(=O)N([C@H](C)CO)C[C@H]2C)cc1` gave F508del corr -1, FGF22 binding 0, ERAP1 inh 0, E-sel inducer -24 and DENV2 CPE rescue 5.
Cc1ccc(NC(=O)COc2ccc(Br)cc2CO)cc1S(=O)(=O)N1CCOCC1 was read as F508del corr 8.6*, FGF22 binding 0, ERAP1 inh 0 and DENV2 CPE rescue 10.
C[C@H]1CN([C@@H](C)CO)C(=O)Cc2cc(NS(=O)(=O)c3ccccc3)ccc2O[C@H]1CN(C)C(=O)NC1CCCCC1 was read as F508del corr 1, FGF22 binding 0, ERAP1 inh -5, E-sel inducer 0 and DENV2 CPE rescue 0.
`CCC(=O)N1CC(=O)N2[C@@H](CO)[C@H](c3ccc(C#Cc4cccc(OC)c4)cc3)[C@@H]2C1` gave F508del corr -1, ERAP1 inh 0, E-sel inducer 0 and DENV2 CPE rescue -4.
`Cc1ccc(C23OCCN2CCn2nc4ccccc4c23)cc1` (configuration not stated) gave F508del corr 4, FGF22 binding 0, E-sel inducer 0 and DENV2 CPE rescue 74*.
COc1ccc(N2C(=O)N3[C@H](c4cccc(C)c4)[C@@H]4C(=O)N(Cc5ccccc5)C(=O)[C@@H]4[C@]3(Cc3ccccc3)C2=O)cc1 was read as F508del corr 0, FGF22 binding 0, ERAP1 inh -1, E-sel inducer 0 and DENV2 CPE rescue 82*.
Screening Cc1ccc(NC(=S)N(Cc2cccc(Br)c2)CC2CCC(C(=O)O)CC2)cc1 (configuration not stated) returned F508del corr 0, FGF22 binding 8.2*, ERAP1 inh -4 and DENV2 CPE rescue 4.
`CO[C@@H]1CN(C)C(=O)c2cc(NC(=O)C3CCC3)ccc2OC[C@@H](C)N(C)C[C@H]1C` gave F508del corr 2, FGF22 binding 0, E-sel inducer 0 and DENV2 CPE rescue 2.
Screening C[C@H](CO)N1C[C@H](C)[C@H](CN(C)C(=O)Nc2ccccc2)Oc2ccc(NC(=O)Nc3ccc4c(c3)OCO4)cc2CC1=O returned F508del corr 2, FGF22 binding 0, E-sel inducer 0 and DENV2 CPE rescue 16.
`Cc1ccc(CNC(=O)CSc2nnc3n2CCCCC3)cc1` gave F508del corr 3, FGF22 binding 0, ERAP1 inh 2, E-sel inducer 0 and DENV2 CPE rescue -3.
For COc1ccc(-c2c(C)nn3c(N4CCN(Cc5ccccc5)CC4)cc(C)nc23)cc1OC the results were F508del corr -6, FGF22 binding 0, ERAP1 inh 1, E-sel inducer 0 and DENV2 CPE rescue -7.
